According to ChEMBL document CHEMBL1138202, “Tricyclic pyrazoles. 4. Synthesis and biological evaluation of analogues of the robust and selective CB2 cannabinoid ligand 1-(2',4'-dichlorophenyl)-6-methyl-N-piperidin-1-yl-1,4-dihydroindeno[1,2-c]pyrazole-3-carboxamide” (J Med Chem, 2006):

How the values were obtained:
[1] = molecular target: Cannabinoid receptor (Mus musculus) (UniProt P47746+P47936); assay: Selectivity for CD1 mouse CB2 receptor over CB1 receptor; assay type: protein assay
Cannabinoid receptor 2 = Cannabinoid receptor 2 (Mus musculus, UniProt P47936); assay: Displacement of [3H]CP-55940 from CD1 mouse spleen CB2 receptor; assay type: tissue-based
Cannabinoid receptor 2, sequence (P47936 whole entry): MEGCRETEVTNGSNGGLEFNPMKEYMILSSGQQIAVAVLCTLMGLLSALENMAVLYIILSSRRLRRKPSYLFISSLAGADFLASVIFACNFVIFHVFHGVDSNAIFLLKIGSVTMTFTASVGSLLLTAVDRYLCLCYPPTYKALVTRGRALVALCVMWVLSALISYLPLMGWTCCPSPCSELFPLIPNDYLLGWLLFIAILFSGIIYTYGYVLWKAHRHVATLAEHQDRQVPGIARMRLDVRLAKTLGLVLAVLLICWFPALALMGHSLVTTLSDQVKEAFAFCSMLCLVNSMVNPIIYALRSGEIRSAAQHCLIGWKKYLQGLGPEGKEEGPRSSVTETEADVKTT
Method in brief: (§1)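 Male CD-1 mouse brain (minus cerebellum) for CB1 or spleen for CB2, homogenised in ice-cold TME (50 mM Tris-HCl, 1 mM EDTA, 3.0 mM MgCl2, pH 7.4) and centrifuged to membranes. GF/C filtration, scintillation counting. Triplicate, five independent experiments; sigmoid fit IC50 converted to Ki.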

[2] = molecular target: Cannabinoid receptor 2 (Homo sapiens) (UniProt P34972); assay: Intrinsic activity at CB2 receptor assessed as induction of ERK1/2 phosphorylation in HL60 cells at 10 nM after 10 mins relative to control; assay type: functional, cell-based
Cannabinoid receptor 2 (Homo sapiens), sequence (P34972 whole entry): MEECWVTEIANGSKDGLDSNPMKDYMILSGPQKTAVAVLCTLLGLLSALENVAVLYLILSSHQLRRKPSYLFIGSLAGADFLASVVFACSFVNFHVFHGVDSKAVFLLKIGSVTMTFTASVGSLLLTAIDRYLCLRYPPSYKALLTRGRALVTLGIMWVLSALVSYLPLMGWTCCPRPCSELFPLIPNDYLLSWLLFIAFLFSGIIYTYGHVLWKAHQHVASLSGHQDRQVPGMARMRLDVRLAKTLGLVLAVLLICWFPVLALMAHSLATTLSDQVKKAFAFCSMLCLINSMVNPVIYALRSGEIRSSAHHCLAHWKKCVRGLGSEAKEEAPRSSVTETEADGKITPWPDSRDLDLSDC
Method in brief: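 HL-60 cells in RPMI 1640 with 10% heat-inactivated FBS, 37 °C, 5% CO2, used at 80% confluency. Compounds in medium with 1% DMSO added to the cell suspension for 10 min. Lysates western blotted with anti-phospho-MAPK 1/2 and read by chemiluminescence. Phospho-ERK 1/2 given as mean percentage of vehicle from five separate experiments.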

Cannabinoid receptor 1 = Cannabinoid receptor 1 (Mus musculus, UniProt P47746); assay: Displacement of [3H]CP-55940 from CD1 mouse brain CB1 receptor; assay type: tissue-based; method in brief: as §1
Cannabinoid receptor 1, sequence (P47746 whole entry): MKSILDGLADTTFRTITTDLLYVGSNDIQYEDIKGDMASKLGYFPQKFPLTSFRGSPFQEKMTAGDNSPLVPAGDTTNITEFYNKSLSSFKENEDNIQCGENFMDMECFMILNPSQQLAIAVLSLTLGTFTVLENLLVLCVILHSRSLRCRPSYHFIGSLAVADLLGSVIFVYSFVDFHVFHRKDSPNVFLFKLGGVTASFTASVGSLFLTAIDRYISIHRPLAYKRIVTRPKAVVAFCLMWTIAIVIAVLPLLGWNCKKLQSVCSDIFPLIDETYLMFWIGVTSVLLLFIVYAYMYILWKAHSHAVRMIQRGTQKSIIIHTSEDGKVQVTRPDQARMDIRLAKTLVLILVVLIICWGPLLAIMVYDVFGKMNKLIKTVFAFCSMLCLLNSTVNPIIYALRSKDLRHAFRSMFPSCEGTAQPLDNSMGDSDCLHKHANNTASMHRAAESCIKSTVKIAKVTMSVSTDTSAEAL

Cannabinoid receptor (Mus musculus), sequence (P47746 whole entry, looked up): as the sequence (P47746 whole entry) above
Cannabinoid receptor (Mus musculus), sequence (P47936 whole entry, looked up): as the sequence (P47936 whole entry) above

`Cc1cc2c(cc1Cl)Cc1c(C(=O)NN3CCCCC3)nn(-c3ccc(Cl)cc3Cl)c1-2` showed a Ratio Ki [1] of 14.

With `Cc1ccc2c(c1)Cc1c(C(=O)Nc3ccccc3)nn(-c3ccc(Cl)cc3Cl)c1-2` the Ki (Cannabinoid receptor 2) was 32.8 nM, the Activity ([2]; HL-60) was 125% and the Activity ([2]; HL-60, filed as agonist) was “Agonist”. For the same molecule, the Ki (Cannabinoid receptor 1) was 2410 nM and the Ratio Ki [1] was 73.

In the case of `Cc1ccc2c(c1)Cc1c(C(=O)Nc3ccc(Cl)cc3Cl)nn(-c3ccc(Cl)cc3Cl)c1-2`, the Ki (Cannabinoid receptor 2) is reported as over 5000 nM and the Ki (Cannabinoid receptor 1) is reported as 2630 nM.

For `Cc1ccc2c(c1)Cc1c(C(=O)NC3CCCCC3)nn(-c3ccc(Cl)cc3Cl)c1-2`, the Ki (Cannabinoid receptor 2) was 7.6 nM, the Activity ([2]; HL-60) was 61.3% and the Activity ([2]; HL-60, filed as agonist) was “Agonist”. It also gave a Ki (Cannabinoid receptor 1) of 900 nM and a Ratio Ki [1] of 118.

Molecule `CCCCCCC(C)(C)c1ccc(C2CC(O)CC[C@H]2CCCO)c(O)c1` (single isomer, unassigned) [CP-55940] has a Ki (Cannabinoid receptor 2) of 1.11 nM and a Ki (Cannabinoid receptor 1) of 1.5 nM.

Molecule `COc1ccc(NNC(=O)c2nn(-c3ccc(Cl)cc3Cl)c3c2Cc2cc(C)ccc2-3)cc1` has a Ki (Cannabinoid receptor 2) of 3000 nM and a Ki (Cannabinoid receptor 1) of over 5000 nM.

Molecule `Cc1cc2c(cc1Cl)-c1c(c(C(=O)NN3CCCCC3)nn1-c1ccc(Cl)cc1Cl)C2` has a Ki (Cannabinoid receptor 2) of 200 nM and a Ratio Ki [1] of 4.6.

In the case of `Cc1ccc2c(c1)Cc1c(C(=O)NNc3ccc(Cl)cc3)nn(-c3ccc(Cl)cc3Cl)c1-2`, the Ki (Cannabinoid receptor 2) is reported as over 5000 nM and the Ki (Cannabinoid receptor 1) is reported as over 10000 nM.

`Cc1ccc2c(c1)Cc1c(C(=O)NNc3ccccc3)nn(-c3ccc(Cl)cc3Cl)c1-2` gave a Ki (Cannabinoid receptor 2) of 63 nM, a Ki (Cannabinoid receptor 1) of 2280 nM and a Ratio Ki [1] of 36.

With `Cc1ccc2c(c1)Cc1c(C(=O)NNc3ccc([N+](=O)[O-])cc3)nn(-c3ccc(Cl)cc3Cl)c1-2` the Ki (Cannabinoid receptor 2) was 2120 nM, the Ki (Cannabinoid receptor 1) was 4500 nM and the Ratio Ki [1] was 2.

In the case of `O=C(NN1CCCCC1)c1nn(-c2ccc(Cl)cc2Cl)c2c1Cc1cc(Cl)ccc1-2`, the Activity ([2]; HL-60) is reported as 65%, the Activity ([2]; HL-60, filed as agonist) is reported as “Agonist” and the Ratio Ki [1] is reported as 6030.

With `COc1ccc(NC(=O)c2nn(-c3ccc(Cl)cc3Cl)c3c2Cc2cc(C)ccc2-3)cc1` the Ki (Cannabinoid receptor 2) was 114 nM and the Ki (Cannabinoid receptor 1) was over 10000 nM.

`Cc1ccc(NC(=O)c2nn(-c3ccc(Cl)cc3Cl)c3c2Cc2cc(C)ccc2-3)cc1` was tested, and the Ki (Cannabinoid receptor 2) was 74 nM and the Ki (Cannabinoid receptor 1) was over 5000 nM.

With `Cc1ccc2c(c1)Cc1c(C(=O)NN3CCCCC3)nn(-c3ccc(Cl)cc3Cl)c1-2` the Ki (Cannabinoid receptor 2) was 0.037 nM, the Activity ([2]; HL-60) was 83% and the Activity ([2]; HL-60, filed as agonist) was “Agonist”. For the same molecule, the Ki (Cannabinoid receptor 1) was 363 nM and the Ratio Ki [1] was 9810.

Molecule `Cc1ccc(Cn2nc(C(=O)N[C@@H]3C(C)(C)[C@@H]4CC[C@@]3(C)C4)cc2-c2ccc(Cl)c(C)c2)cc1` has a Ratio Ki [1] of 250.

With `Cc1ccc2c(c1)Cc1c(C(=O)Nc3ccc(Cl)cc3)nn(-c3ccc(Cl)cc3Cl)c1-2` the Ki (Cannabinoid receptor 2) was 177 nM and the Ki (Cannabinoid receptor 1) was over 10000 nM.

With `Cc1ccc2c(c1)Cc1c(C(=O)Nc3ccc(C(F)(F)F)cc3)nn(-c3ccc(Cl)cc3Cl)c1-2` the Ki (Cannabinoid receptor 2) was over 5000 nM and the Ki (Cannabinoid receptor 1) was over 10000 nM.

In the case of `Cc1ccc2c(c1)Cc1c(C(=O)Nc3ccc(F)cc3)nn(-c3ccc(Cl)cc3Cl)c1-2`, the Ki (Cannabinoid receptor 2) is reported as 61 nM and the Ki (Cannabinoid receptor 1) is reported as over 5000 nM.

`Cc1cc2c(cc1Cl)-c1c(c(C(=O)NC3CCCCC3)nn1-c1ccc(Cl)cc1Cl)C2` was tested, and the Ratio Ki [1] was 33.

`Cc1ccc2c(c1)Cc1c(C(=O)Nc3ccc(Cl)c(Cl)c3)nn(-c3ccc(Cl)cc3Cl)c1-2` was tested, and the Ki (Cannabinoid receptor 2) was over 10000 nM and the Ki (Cannabinoid receptor 1) was over 10000 nM.
